Assay results of several laboratories.
Organism: Severe acute respiratory syndrome coronavirus 2

Fc1ccc([C@@H]2CCNC[C@H]2COc2ccc3c(c2)OCO3)cc1 — IC50 (viral replication; Vero C1008): 3.55 µM
N#Cc1ccc2[nH]cc(CCCCN3CCN(c4ccc5oc(C(=N)Cl)cc5c4)CC3)c2c1 — IC50 (viral replication; inhibitor; Huh-7): > 2 µM
CN1CCN(C2=Nc3ccccc3Oc3ccc(Cl)cc32)CC1 — IC50 (viral replication; inhibitor; A549-ACE2): 5.75 µM
O=C(Nc1ccc([N+](=O)[O-])cc1Cl)c1cc(Cl)ccc1O — IC50 (viral replication; inhibitor; Huh-7): 0.142 µM
COc1ccc2c(O[C@@H]3C[C@H]4C(=O)N[C@]5(C(=O)NS(=O)(=O)C6CC6)C[C@H]5/C=C\CCCCN(C)C(=O)[C@@H]4C3)cc(-c3nc(C(C)C)cs3)nc2c1C — IC50 (viral replication; HEK-293T): 2.3 µM
CN(Cc1cc(Br)cc(Br)c1N)C1CCCCC1 — IC50 (viral replication; inhibitor; A549-ACE2): 1.32 µM
CCC(CC)COC(=O)[C@H](C)N[P@](=O)(OC[C@H]1O[C@@](C#N)(c2ccc3c(N)ncnn23)[C@H](O)[C@@H]1O)Oc1ccccc1 — IC50 (viral replication; inhibitor; Calu-3; 40 h): 0.389 µM
CCN(CC)CCOc1ccc2c(c1)C(=O)c1cc(OCCN(CC)CC)ccc1-2 — IC50 (viral replication; inhibitor; Vero; 24 h): 79.2 µM
O=C1NCN(c2ccccc2)C12CCN(CCCC(c1ccc(F)cc1)c1ccc(F)cc1)CC2 — IC50 (viral replication; inhibitor; Vero C1008): 3.16 µM
CC(C)[C@H]1CC[C@H](C(=O)N[C@H](Cc2ccccc2)C(=O)O)CC1 — IC50 (viral replication; inhibitor; Huh-7): > 2 µM
CC(CN1c2ccccc2Sc2ccccc21)N(C)C (stereo not shown) — IC50 (viral replication; Vero C1008): 3.16 µM
CCN(CC)CCCC(C)Nc1ccnc2cc(Cl)ccc12 (stereo not shown) — IC50 (viral replication; inhibitor; Vero C1008): 42 µM
Fc1ccc(C(OCCN2CCN(CCCc3ccccc3)CC2)c2ccc(F)cc2)cc1 — IC50 (viral replication; inhibitor; A549-ACE2): 6.03 µM
C[C@@H](O)[C@H]1C(=O)N2C(C(=O)O)=C(S[C@@H]3CN[C@H](C(=O)N(C)C)C3)[C@H](C)[C@H]12 — IC50 (viral replication; inhibitor; Huh-7): > 2 µM
CCOP(=O)(OCC)N1C/C(=C\c2ccccc2)C(=O)C2(C1)C(c1ccccc1)CN(C)C21C(=O)Nc2ccc(Cl)cc21 (stereo not shown) — IC50 (viral replication; inhibitor; Vero C1008; 72 h): 10.4 µM
CCN(CC)CCO[C@H]1CC[C@@]2(C)C(=CC[C@@H]3[C@@H]2CC[C@]2(C)C(=O)CC[C@@H]32)C1 — IC50 (viral replication; Vero C1008): 2.4 µM
Nc1nc(S)[nH]c(=S)c1C(=O)Nc1ccccc1 — IC50 (viral replication; Vero C1008; 72 h): 341 µM
C[C@H](Nc1nc(N2CCNCC2)nc2ccccc12)c1ccccc1 — IC50 (cytopathic effect; Vero C1008; 72 h): 10 µM
COC(=O)Nc1nc2ccc(C(=O)c3ccccc3)cc2[nH]1 — IC50 (viral replication; inhibitor; Vero C1008): 0.25 to 1.2 µM
CC(C)CCCCCCCCC[C@@H]1CC(=O)N[C@@H](CCC(=O)O)C(=O)N[C@@H](CC(C)C)C(=O)N[C@H](CC(C)C)C(=O)N[C@@H](C(C)C)C(=O)N[C@@H](CC(=O)O)C(=O)N[C@H](CC(C)C)C(=O)N[C@@H](CC(C)C)C(=O)O1 — IC50 (viral replication; inhibitor; Vero; 24 h): > 0.4 µg/mL
CC(=O)OC[C@H]1O[C@@H](Sc2nc(N)c(C(=O)Nc3ccc(Cl)cc3)c(=S)[nH]2)[C@H](OC(C)=O)[C@@H](OC(C)=O)[C@@H]1OC(C)=O — IC50 (viral replication; Vero C1008; 72 h): 77.4 µM
CC(C)(C)CC(C)(C)c1ccc(O)c(Cc2ccc(Cl)cc2Cl)c1 — IC50 (viral replication; inhibitor; Calu-3; 40 h): 3.26 µM
